Source: ChEMBL document CHEMBL3272145, “Synthesis and some pharmacological properties of the 23-peptide 15-lysine-secretin-(5--27). Special role of the residue in position 15 in biological activity of the vasoactive intestinal polypeptide” (1978)
The source made the active and inactive calls. The calls are words filed in the database; no cut-off is given here.

Tests used:
Rattus norvegicus [1] = species: Rattus norvegicus; experiment: Effect on exocrine pancreatic secretion in rat; type: functional, organism-based
Cavia porcellus [2] = species: Cavia porcellus; experiment: Apparent binding affinity to VIP receptor in guinea pig acinar cells assessed as inhibition of VIP-induced cAMP accumulation measured as concentration required to occupy 50% of receptor; type: cell-based
How it was run: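 Dispersed acinar cells from guinea pig pancreas. Apparent affinity for the VIP-preferring receptor was calculated from the fragment's ability to inhibit the cAMP increase caused by 10^-9 M VIP. Values are means (±1 SD) from three separate experiments.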

Rattus norvegicus [3] = experiment: Induction of pancreatic secretory flow in iv dosed rat measured per 10 mins per gram wet weight of pancreas; type: functional
Cavia porcellus [4] = species: Cavia porcellus; experiment: Vasolrelaxant activity in guinea pig trachea; type: functional, tissue-based
[5] = Vasolrelaxant activity in rat gastric fundus; type: functional, tissue-based; conditions: Stomach
Cavia porcellus [6] = species: Cavia porcellus; experiment: Apparent binding affinity to secretin receptor in guinea pig acinar cells assessed as inhibition of secretin-induced cAMP accumulation measured as concentration required to occupy 50% of receptor; type: cell-based
How it was run: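 Dispersed acinar cells from guinea pig pancreas. Apparent affinity for the secretin-preferring receptor was calculated from the fragment's ability to inhibit the cAMP increase caused by 10^-9 M secretin. Values are means (±1 SD) from three separate experiments.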

[7] = Vasolrelaxant activity in guinea pig lung; type: functional; conditions: Cavia porcellus
Rattus norvegicus [8] = experiment: Induction of pancreatic secretory flow in iv dosed rat measured per 10 mins per gram wet weight of pancreas relative to secretin; type: functional

| Compound | Activity (Rattus norvegicus [1]) | Activity (Cavia porcellus [2]) [×10⁻⁷ M] | Activity (Rattus norvegicus [3]) | Activity (Cavia porcellus [4]) | Activity [5] | Activity (Cavia porcellus [6]) [×10⁻⁷ M] | Activity [7] | Emax (Rattus norvegicus [8]) [%] |
| --- | --- | --- | --- | --- | --- | --- | --- | --- |
| H-TFTSELSRLRKSARLQRLLQGLV-NH2 | inactive | 10 | 12.9 µL | Active | Active | 12 | Active | 20 |
| SECRETIN | – | – | Active | – | – | – | – | – |
| H-TFTSELSRLRDSARLQRLLQGLV-NH2 | – | 46 | – | Active | Active | 2.3 | Active | – |
| H-TFTSELSRLRNSARLQRLLQGLV-NH2 | inactive | 8 | Active | – | – | 1.9 | – | – |
| CC[C@H](C)[C@H](NC(=O)[C@H](CO)NC(=O)[C@H](CC(N)=O)NC(=O)[C@H](CC(C)C)NC(=O)[C@H](Cc1ccc(O)cc1)NC(=O)[C@H](CCCCN)NC(=O)[C@H](CCCCN)NC(=O)[C@@H](NC(=O)[C@H](C)NC(=O)[C@H](CCSC)NC(=O)[C@H](CCC(N)=O)NC(=O)[C@H](CCCCN)NC(=O)[C@H](CCCN=C(N)N)NC(=O)[C@H](CC(C)C)NC(=O)[C@H](CCCN=C(N)N)NC(=O)[C@@H](NC(=O)[C@H](Cc1ccc(O)cc1)NC(=O)[C@H](CC(N)=O)NC(=O)[C@H](CC(=O)O)NC(=O)[C@@H](NC(=O)[C@H](Cc1ccccc1)NC(=O)[C@@H](NC(=O)[C@H](C)NC(=O)[C@H](CC(=O)O)NC(=O)[C@H](CO)NC(=O)[C@@H](N)Cc1c[nH]cn1)C(C)C)[C@@H](C)O)[C@@H](C)O)C(C)C)C(=O)N[C@@H](CC(C)C)C(=O)N[C@@H](CC(N)=O)C(N)=O | – | – | – | Active | Active | – | Active | – |
